This note sets out measurements from PubChem BioAssay AID540266 (Southern Research Specialized Biocontainment Screening …, 2011).

“And” between values parts separate entries of the source, which are not always exact repeats. Equal entries are not always repeated. The source made the active and inactive calls.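 Rule for the calls: active = any dose giving under 70% viability, per first replicate; inactive = the rest.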

Tested on in the first experiment: not listed separately
Description: viability of uninfected HEp-2 cells – cell-based, CellTiter-Glo luminescence, synthesized compounds, set 11, cytotoxicity control for RSV inhibitor project, dose response (AID 540266). The conditions noted are these: HEp-2 cell viability, luminescence (CellTiter-Glo); at 200 µM (top of the series). In outline: (§1)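 Test system: uninfected HEp-2 cells; buffer or medium: DMEM/F12 with FBS; compound dosing: Eight-concentration twofold dilution series, 0.5% DMSO final; times: 6 d compound exposure, 37 °C; measured by: CellTiter-Glo luminescence; evaluation: % viability and CC50 from constrained 4-parameter fit; repeats: triplicate wells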
Take `Cc1ccc(Cn2c(=O)n(Cc3ccc(C(=O)Nc4ccncc4)cc3)c(=O)c3ccccc32)cc1`: the viability (commonly the share of living cells, or the viability signal relative to a control) was 84% (inactive).

In another experiment the test system is HEp-2 cell viability, luminescence (CellTiter-Glo). The experiment is described as above.
Settings: not given
In outline: as §1
Turning to `COCCCNC(=O)c1ccc(Cn2c(=O)c3ccccc3n(Cc3ccc(Br)cc3)c2=O)cc1`, the CC50 (usually the concentration at which the toxic effect on the cells reaches its halfway point) is 138 µM.
Same read-out and setting: under `COCCCNC(=O)c1ccc(Cn2c(=O)c3ccccc3n(Cc3ccc([N+](=O)[O-])cc3)c2=O)cc1` stands 113 µM.
Still for that read-out and setting: the value for `Cc1ccc(Cn2c(=O)n(Cc3ccc(C(=O)NCCCN(C)C)cc3)c(=O)c3ccccc32)cc1` was 15.1 µM; that for `COCCCNC(=O)c1ccc(Cn2c(=O)c3ccccc3n(Cc3ccccc3Br)c2=O)cc1` was 7.99 µM.
Still for that read-out and setting: the value for `Cc1ccc(Cn2c(=O)n(Cc3ccc(C(=O)NCCCOC(C)C)cc3)c(=O)c3ccccc32)cc1` was 19.1 µM; that for `COCCCNC(=O)c1ccc(Cn2c(=O)c3ccccc3n(Cc3cccc(Br)c3)c2=O)cc1` was 3.32 µM; that for `COCCCNC(=O)c1ccc(Cn2c(=O)c3ccccc3n(Cc3ccc(F)cc3)c2=O)cc1` was 7.09 µM.
For `COCCCNC(=O)c1ccc(Cn2c(=O)c3ccccc3n(Cc3ccc(C)c(C(F)(F)F)c3)c2=O)cc1`, the CC50 is 71.3 µM.
For the molecule `COCCCNC(=O)c1ccc(Cn2c(=O)c3ccccc3n(Cc3ccc(C(F)(F)F)cc3)c2=O)cc1`, the CC50 was 79.2 µM.
The same measure, in the same setting: under `CCOCCCNC(=O)c1ccc(Cn2c(=O)c3ccccc3n(Cc3ccc(C)cc3)c2=O)cc1` stands 8.5 µM.
On the same count and under the same terms, the value for `Cc1ccc(C)c(NC(=O)[C@@H]2CCCN2S(=O)(=O)c2cccc3cccnc23)c1` was 34.7 µM and 32.9 µM.
On the same count and under the same terms, under `COCCCNC(=O)c1ccc(Cn2c(=O)c3ccccc3n(Cc3ccc(OC)cc3)c2=O)cc1` stands 149 µM.
For `Cc1ccc(Cn2c(=O)n(Cc3ccc(C(=O)NC(C)(C)C)cc3)c(=O)c3ccccc32)cc1`, the CC50 was 12.1 µM.
The same measure, in the same setting: under `COCCCNC(=O)c1ccc(Cn2c(=O)c3ccccc3n(Cc3ccccc3F)c2=O)cc1` stands 7.1 µM.
